Assay results taken from ChEMBL document CHEMBL4823271, “Synthesis and structure-activity relationship of new chalcone linked 5-phenyl-3-isoxazolecarboxylic acid methyl esters potentially active against drug resistant Mycobacterium tuberculosis” (Eur J Med Chem, 2021).
In brackets after ≈: the same amount, converted by molar mass. Activity calls are given as the source filed them. No cut-off for these calls is given here.

How the values were obtained:
[1] = tested on: Mycobacterium tuberculosis; test: Antitubercular activity against Mycobacterium tuberculosis H37Rv assessed as bacterial growth inhibition after 7 days by broth microdilution assay; assay type: functional; details: 168 h, dose 0.03-64 µg/ml, time 7 day
Procedure, shortened: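 Compounds were tested in broth microdilution from 64 downward, incubated 37 °C for 7 days, then resazurin (PrestoBlue) added. MIC is the lowest concentration preventing the blue-to-pink change, run in triplicate, reporting the value obtained at least twice of three.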

[2] = Cytotoxicity against African green monkey vero cells assessed as reduction in cell viability measured after 72 hrs by MTT assay; assay type: cell-based; details: chlorocebus sabaeus
Procedure, shortened: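 Vero cells seeded at ~10³ cells/well and grown 24 h at 37 °C, 5% CO₂, then exposed to compound (100 to 5 mg/l) for 72 h. MTT was added […] for 4 h and formazan dissolved in DMSO. CC50 is the lowest concentration giving 50% viability reduction. Doxorubicin was the positive control, run in triplicate.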

[3] = Selectivity index, ratio of CC50 for African green monkey Vero cells to MIC for Antitubercular activity against Mycobacterium tuberculosis H37Rv; assay type: toxicity; details: read-out: Selectivity Index
Procedure, shortened: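 Selectivity index calculated as Vero CC50 (MTT, 72 h) divided by the H37Rv MIC from the resazurin broth microdilution assay.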

[4] = tested on: Mycobacteroides abscessus; test: Antimycobacterial activity against Mycobacterium abscessus ATCC 19977 assessed as visible growth inhibition incubated for 16 to 18 hrs; assay type: functional, organism-based; details: time 16-18 hrs
[5] = tested on: Mycolicibacterium fortuitum; test: Antimycobacterial activity against Mycobacterium fortuitum ATCC 6841 assessed as visible growth inhibition incubated for 16 to 18 hrs; assay type: functional, organism-based; details: time 16-18 hrs
Mycobacteroides chelonae = test: Antimycobacterial activity against Mycobacterium chelonae ATCC 35752 assessed as visible growth inhibition incubated for 16 to 18 hrs; assay type: functional, organism-based; details: time 16-18 hrs
[6] = tested on: Mycobacterium tuberculosis; test: Antimycobacterial activity against Mycobacterium tuberculosis H37Rv ATCC 27294 assessed as reduction in bacterial growth incubated for […] by broth microdilution assay; assay type: functional

Row | Compound | MIC [1] [µg/mL] | CC50 at 72 h [2] [µg/mL] | selectivity ratio [3] | Activity [4] | Activity [5] | Activity (Mycobacteroides chelonae) | MIC90 [1] [µg/mL] | MIC [6] [µg/mL]
1 | COC(=O)c1cc(-c2cccc(NC(=O)c3ccc(/C=C/C(=O)c4cc(OC)c(OC)c(OC)c4)cc3)c2)on1 | 1 (≈ 1.84 µM) | > 50 | > 50 | inactive | inactive | inactive |  | 
2 | CCOC(=O)c1nnn(-c2cccc(NC(=O)c3ccc(/C=C/C(=O)c4ccc(Cl)cc4)cc3)c2)c1C | > 64 |  |  | inactive |  |  |  | 
3 | COC(=O)c1cc(-c2cccc(NC(=O)c3ccc(/C=C/C(=O)c4ccc(O)cc4)cc3)c2)on1 | > 64 |  |  | inactive | inactive | inactive |  | 
4 | O=C(/C=C/c1ccc([N+](=O)[O-])o1)c1ccc(N2CCCCC2)cc1 | 0.06 (≈ 0.184 µM) |  |  |  |  |  |  | 
5 | COC(=O)c1cc(-c2cccc(NC(=O)c3ccc(/C=C/C(=O)c4cccc(Br)c4)cc3)c2)on1 | 4 (≈ 7.53 µM) | > 100 | > 25 | inactive | inactive | inactive |  | 
6 | CCOC(=O)c1cc(-c2cccc(OCc3cccc(C(F)(F)F)c3)c2)on1 | 0.23 (≈ 0.588 µM) |  |  |  |  |  |  | 
7 | COC(=O)c1cc(-c2cccc(NC(=O)c3ccc(/C=C/C(=O)c4ccc(OC)c([N+](=O)[O-])c4)cc3)c2)on1 | 1 (≈ 1.9 µM) | > 40 | > 40 | inactive | inactive | inactive |  | 
8 | Cc1ccc(Nc2nc(-c3cc(C(=O)Nc4ccccn4)no3)c(C)s2)cc1 |  |  |  |  |  |  | 0.06 (≈ 0.153 µM) | 
9 | O=C(O)c1ccc(/C=C/C(=O)c2ccc(Cl)cc2)cc1 | 4 (≈ 14 µM) | < 10 | < 10 |  |  |  |  | 
10 | COC(=O)c1cc(-c2cccc(NC(=O)c3ccc(/C=C/C(=O)c4ccc(C)c(F)c4)cc3)c2)on1 | 2 (≈ 4.13 µM) | > 50 | > 25 | inactive | inactive | inactive |  | 
11 | CCOC(=O)c1cc(-c2cccc(NC(=O)c3cccc(C(F)(F)F)c3)c2)on1 | 64 (≈ 158 µM) |  |  |  |  |  |  | 
12 | COc1ccc(OC)c(/C=C/C(=O)c2ccc(Nc3ccnc4cc(Cl)ccc34)cc2)c1 | 3.12 (≈ 7.01 µM) |  |  |  |  |  |  | 
13 | COC(=O)c1cc(-c2cccc(NC(=O)c3ccc(/C=C/C(=O)c4cccnc4)cc3)c2)on1 | 64 (≈ 141 µM) |  |  | inactive | inactive | inactive |  | 
14 | COC(=O)c1cc(-c2cccc(NC(=O)c3ccc(/C=C/C(=O)c4ccc(C)c([N+](=O)[O-])c4)cc3)c2)on1 | 4 (≈ 7.82 µM) | > 80 | > 20 | inactive | inactive | inactive |  | 
15 | COC(=O)c1cc(-c2cccc(NC(=O)c3ccc(/C=C/C(=O)c4cc(F)ccc4F)cc3)c2)on1 | 1 (≈ 2.05 µM) | > 40 | > 40 | inactive | inactive | inactive |  | 
16 | CC(C)Cc1ccc(C(=O)/C=C/c2ccc(C(=O)O)cc2)cc1 | 32 (≈ 104 µM) | < 10 | < 10 |  |  |  |  | 
17 | O=C(/C=C/c1c[nH]c2ccccc12)c1cccs1 | 49.9 (≈ 197 µM) |  |  |  |  |  |  | 
18 | COC(=O)c1cc(-c2cccc(NC(=O)c3ccc(/C=C/C(=O)c4ccccc4O)cc3)c2)on1 | 16 (≈ 34.2 µM) |  |  | inactive | inactive | inactive |  | 
19 | COC(=O)[C@H](NC(=O)c1cc(COc2ccc3sc(C)nc3c2)on1)c1ccccc1 | 0.61 (≈ 1.39 µM) |  |  |  |  |  |  | 
20 | O=C(/C=C/c1ccc(-n2ccnc2)cc1)c1ccc(OCc2cc(F)ccc2F)cc1 | 0.78 (≈ 1.87 µM) |  |  |  |  |  |  | 
21 | CC[C@@H](CO)NCCN[C@@H](CC)CO [ETHAMBUTOL] | 1 (≈ 4.89 µM) |  |  |  |  |  |  | 1 (≈ 4.89 µM)
22 | O=C(O)c1ccc(C(=O)/C=C/c2ccc3ccccc3c2)cc1 | 0.5 (≈ 1.65 µM) |  |  |  |  |  |  | 

Row | Compound | MIC [1] [µg/mL] | CC50 at 72 h [2] [µg/mL] | selectivity ratio [3] | Activity [4] | Activity [5] | Activity (Mycobacteroides chelonae) | MIC90 [1] [µg/mL] | MIC [6] [µg/mL]
23 | COC(=O)c1cc(-c2cccc(NC(=O)c3ccc(/C=C/C(=O)c4ccc(Br)cc4)cc3)c2)on1 | 1 (≈ 1.88 µM) | > 20 | > 2 | inactive | inactive | inactive |  | 
24 | COC(=O)c1cc(-c2cccc(NC(=O)c3ccc(/C=C/C(=O)c4ccc(OC)c(OC)c4)cc3)c2)on1 | 1 (≈ 1.95 µM) | > 50 | > 50 | inactive | inactive | inactive |  | 
25 | CCOC(=O)c1cc(/C=C/c2c(Cl)cncc2Cl)on1 | 0.18 (≈ 0.575 µM) |  |  |  |  |  |  | 0.5 (≈ 1.6 µM)
26 | NNC(=O)c1ccncc1 [ISONIAZID] | 0.03 (≈ 0.219 µM) |  |  |  |  |  |  | 0.03 (≈ 0.219 µM)
27 | CO[C@H]1/C=C/O[C@@]2(C)Oc3c(C)c(O)c4c(O)c(c(/C=N/N5CCN(C)CC5)c(O)c4c3C2=O)NC(=O)/C(C)=C\C=C\[C@H](C)[C@H](O)[C@@H](C)[C@@H](O)[C@@H](C)[C@H](OC(C)=O)[C@@H]1C [RIFAMPIN] | 0.03 (≈ 0.0365 µM) |  |  |  |  |  |  | 0.06 (≈ 0.0729 µM)
28 | COC(=O)c1cc(-c2cccc(NC(=O)c3ccc(/C=C/C(=O)c4cccc(C(F)(F)F)c4)cc3)c2)on1 | 1 (≈ 1.92 µM) | > 20 | > 20 | inactive | inactive | inactive |  | 
29 | CCCOc1ccc(C(=O)/C=C/c2ccc(C(=O)O)cc2)cc1 | 32 (≈ 103 µM) | < 10 | < 10 |  |  |  |  | 
30 | COC(=O)c1cc(-c2cccc(NC(=O)c3ccc(/C=C/C(=O)c4ccccc4Br)cc3)c2)on1 | 1 (≈ 1.88 µM) | > 40 | > 40 | inactive | inactive | inactive |  | 
31 | COC(=O)c1cc(-c2cccc(NC(=O)c3ccc(/C=C/C(=O)c4ccc(OC)cc4)cc3)c2)on1 | 4 (≈ 8.29 µM) | > 10 | > 2.5 | inactive | inactive | inactive |  | 
32 | COC(=O)c1cc(-c2cccc(NC(=O)c3ccc(C4OC4C(=O)c4ccc(Cl)cc4)cc3)c2)on1 (stereo not given) | 4 (≈ 7.95 µM) | > 20 | > 5 | inactive | inactive | inactive |  | 
33 | COC(=O)c1cc(-c2cccc(NC(=O)c3ccc(/C=C/C(=O)c4cccc(OC)c4)cc3)c2)on1 | 2 (≈ 4.15 µM) | > 100 | > 50 | inactive | inactive | inactive |  | 
34 | COC(=O)c1cc(-c2cccc(NC(=O)/C=C/c3ccc(Cl)cc3)c2)on1 | 2 (≈ 5.22 µM) |  |  | inactive | inactive | inactive |  | 
35 | COC(=O)c1cc(-c2cccc(NC(=O)c3ccc(/C=C/C(=O)c4ccccc4)cc3)c2)on1 | 1 (≈ 2.21 µM) | > 50 | > 50 | inactive | inactive | inactive |  | 
36 | COC(=O)c1cc(-c2cccc(NC(=O)c3ccc(/C=C/C(=O)c4ccc(F)cc4)cc3)c2)on1 | 4 (≈ 8.5 µM) | > 20 | > 5 | inactive | inactive | inactive |  | 
37 | CCOC(=O)c1cc(COc2cc(C(F)(F)F)nc3cc(C(F)(F)F)cc(C(F)(F)F)c23)on1 | 0.39 (≈ 0.776 µM) |  |  |  |  |  |  | 
38 | COC(=O)c1cc(-c2cccc(NC(=O)c3ccc(/C=C/C(=O)c4cccc([N+](=O)[O-])c4)cc3)c2)on1 | 2 (≈ 4.02 µM) | > 40 | > 20 | inactive | inactive | inactive |  | 
39 | COC(=O)c1cc(-c2cccc(NC(=O)c3ccc(/C=C/C(=O)c4ccccc4OC)cc3)c2)on1 | 1 (≈ 2.07 µM) | > 40 | > 40 | inactive | inactive | inactive |  | 
40 | COC(=O)c1cc(-c2cccc(NC(=O)c3ccc(OCc4ccc(Cl)cc4)cc3)c2)on1 | 1 (≈ 2.16 µM) | > 80 | > 80 | inactive | inactive | inactive |  | 
41 | COC(=O)c1cc(-c2cccc(NC(=O)c3ccc(/C=C/C(=O)c4cccc(F)c4)cc3)c2)on1 | 2 (≈ 4.25 µM) | > 40 | > 20 | inactive | inactive | inactive |  | 
42 | COC(=O)c1cc(-c2cccc(NC(=O)c3ccc(/C=C/C(=O)c4cccs4)cc3)c2)on1 | 32 (≈ 69.8 µM) |  |  | inactive | inactive | inactive |  | 
43 | COC(=O)c1cc(-c2cccc(NC(=O)c3ccc(/C=C/C(=O)c4ccc5c(c4)OCO5)cc3)c2)on1 | 2 (≈ 4.03 µM) | > 40 | > 20 | inactive | inactive | inactive |  | 
44 | COC(=O)c1cc(-c2cccc(NC(=O)c3ccc(/C=C/C(=O)c4ccc([N+](=O)[O-])cc4)cc3)c2)on1 | 2 (≈ 4.02 µM) | > 20 | > 10 | inactive | inactive | inactive |  | 
